# Measured values collected from several papers.
# Compare with care: the assays were run in different laboratories.
# Target: Fibroblast growth factor receptor 4 (FGFR4, Homo sapiens, UniProt P22455)
Structure (SMILES),effect on,action,technique,tested at,quantity,result
CC/C(=N\NC(=O)NCc1cccc(O)c1)c1ccc(O)c(C)c1O,enzyme activity,inhibitor,,0.1 µM,inhibition,3.3%
N#CCCc1ccc2c(c1)-c1[nH]c3ccc([N+](=O)[O-])cc3c1CC(=O)N2,cell-free assay,,,0.5 µM,remaining signal,89.1%
CCCS(=O)(=O)Nc1ccc(F)c(C(=O)c2c[nH]c3ncc(-c4ccc(Cl)cc4)cc23)c1F,enzyme activity,inhibitor,,1 µM,inhibition,< 10%
CCN(CC)CCNC(=O)c1c(C)[nH]c(/C=C2\C(=O)Nc3ccc(F)cc32)c1C,enzyme activity,inhibitor,,10 µM,inhibition,30%
CC(C)(C)c1nc(-c2cccc(NS(=O)(=O)c3c(F)cccc3F)c2F)c(-c2ccnc(N)n2)s1,enzyme activity,inhibitor,radiometric,1 µM,remaining activity,93%
CN(C)C(=O)Cn1cc(-c2nc(C3(c4ccc(-c5cnc(N)nc5)cc4)CC3)no2)cn1,cell-free assay,,competition with immobilised ligand,1 µM,remaining binding,100%
Cc1cc(NC(=O)c2cccc3cc(-c4cccc5[nH]nc(N)c45)ccc23)ccc1F,enzyme activity,inhibitor,,0.1 µM,activity vs control,101%
CNC(=O)c1cc(Oc2ccc(NC(=O)Nc3ccc(Cl)c(C(F)(F)F)c3)cc2)ccn1,enzyme activity,inhibitor,,0.3 µM,inhibition,2%
COc1cc2ncnc(Nc3ccc(Oc4ccccc4)cc3C)c2cc1OC,enzyme activity,inhibitor,,1 µM,inhibition,-3%
CC(C)(O)[C@H]1CC[C@H](Nc2ccc3ncc(-c4cccc(C(F)(F)F)c4)n3n2)CC1,enzyme activity,inhibitor,,1 µM,remaining activity,108%
COc1cc(-c2cn(C3CCc4c(F)cccc4N(CC(F)(F)F)C3=O)nn2)ccc1-n1cnc(C)c1 (centres unmarked),cell-free assay,,competition with immobilised ligand,1 µM,remaining binding,100%
O=C(Nc1cnn(-c2csc(C(=O)NC3COC3)c2)c1)Nc1c(F)cccc1Cl,enzyme activity,inhibitor,,5 µM,remaining activity,99.6%
CS(=O)(=O)N1CCCC(NC(=O)[C@H](CCC2CCCCC2)NC(=O)c2ccc(CNC(=O)c3cnc4ccccn34)cc2)C1 (some centres unmarked),cell-free assay,,competition with immobilised ligand,0.1 µM,remaining binding,100%
Cc1ccc(C(=O)NCc2ccsc2)cc1C#Cc1cn(C(C)C)c2ncnc(N)c12,enzyme activity,inhibitor,,1 µM,activity vs control,99%
C[C@@]1(Cc2ccc(C#N)cc2)C(=O)N(c2cc(Cl)cc(Cl)c2)c2ncc(C(=O)NC3(c4nc(C5CCC5)no4)CC3)n21,cell-free assay,,competition with immobilised ligand,1 µM,remaining binding,96%
Cc1ccc(Nc2nccc(N(C)c3ccc4c(C)n(C)nc4c3)n2)cc1S(N)(=O)=O,cell-free assay,,,0.5 µM,remaining signal,68.3%
NS(=O)(=O)c1cc(NC(=O)C2(c3ccccc3Cl)CC2)ccc1Oc1cccc(Cl)c1,cell-free assay,,competition with immobilised ligand,1 µM,remaining binding,100%
O=C1NC(=O)c2cc(Nc3ccc(F)cc3)c(Nc3ccc(F)cc3)cc21,cell-free assay,,,0.5 µM,remaining signal,95.5%
C=CC(=O)Nc1cc(Nc2nccc(Nc3cc(Cl)c(F)cc3C(C)(C)O)n2)c(OC)cc1N1CC[C@@H](N(C)C)C1,enzyme activity,inhibitor,,1 µM,inhibition,2%
CC(C)(O)c1cncc(-c2nc3ccc(F)cc3n2C2CC2)c1,cell-free assay,,competition with immobilised ligand,1 µM,remaining binding,100%
COc1cc(Cl)c(C(=O)N[C@@H](CN[C@H]2CC[C@@H](N)CC2)Cc2ccc(C#N)cc2)cc1-c1ccc(CN[C@H](C)c2ccc(C)cc2)o1,enzyme activity,inhibitor,,1 µM,remaining activity,96%
O=C(Nc1cnn(-c2csc(C(=O)NC3COC3)c2)c1)Nc1ccccc1Cl,enzyme activity,inhibitor,,5 µM,remaining activity,88.2%
Cc1cc(-n2nc(Cc3cc(F)cc(C(F)(F)F)c3)nc2C)ccc1C(N)=O,cell-free assay,,competition with immobilised ligand,1 µM,remaining binding,100%
